Active and inactive are the calls of the source. The calls are words filed in the database; no cut-off is given here.
Legend:
[1] = Toxicity in NOD/SCID mouse assessed as animal survival at 5 to 10 mg/kg, ip dosed 3 times per week and measured at >3 weeks of treatment; type: organism-based; settings: in vivo, 504 h, dose 5-10 mg/kg
[2] = Toxicity in NOD/SCID mouse assessed as animal survival at 5 mg/kg, ip dosed 3 times per week and measured after 24 days of treatment; type: organism-based; settings: in vivo, time 24 day
Procedure, shortened: (§1)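 Six-week-old male NOD/SCID mice, 4 per group, received 5 mg/kg IP every other day, three times per week. Animals were monitored throughout dosing and euthanized after 24 days of treatment. Survival over the dosing period was plotted as a survival curve.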

[3] = molecular target: Phosphatidylinositol 4,5-bisphosphate 3-kinase catalytic subunit gamma isoform (Homo sapiens) (UniProt P48736); experiment: Inhibition of PI3Kgamma in human Raji cells assessed as inhibition of cell viability at 100 nM after 72 hrs by CellTiter-Glo luminescence assay; type: cell-based
Sequence of Phosphatidylinositol 4,5-bisphosphate 3-kinase catalytic subunit gamma isoform (Homo sapiens) (P48736 whole entry, looked up, canonical isoform): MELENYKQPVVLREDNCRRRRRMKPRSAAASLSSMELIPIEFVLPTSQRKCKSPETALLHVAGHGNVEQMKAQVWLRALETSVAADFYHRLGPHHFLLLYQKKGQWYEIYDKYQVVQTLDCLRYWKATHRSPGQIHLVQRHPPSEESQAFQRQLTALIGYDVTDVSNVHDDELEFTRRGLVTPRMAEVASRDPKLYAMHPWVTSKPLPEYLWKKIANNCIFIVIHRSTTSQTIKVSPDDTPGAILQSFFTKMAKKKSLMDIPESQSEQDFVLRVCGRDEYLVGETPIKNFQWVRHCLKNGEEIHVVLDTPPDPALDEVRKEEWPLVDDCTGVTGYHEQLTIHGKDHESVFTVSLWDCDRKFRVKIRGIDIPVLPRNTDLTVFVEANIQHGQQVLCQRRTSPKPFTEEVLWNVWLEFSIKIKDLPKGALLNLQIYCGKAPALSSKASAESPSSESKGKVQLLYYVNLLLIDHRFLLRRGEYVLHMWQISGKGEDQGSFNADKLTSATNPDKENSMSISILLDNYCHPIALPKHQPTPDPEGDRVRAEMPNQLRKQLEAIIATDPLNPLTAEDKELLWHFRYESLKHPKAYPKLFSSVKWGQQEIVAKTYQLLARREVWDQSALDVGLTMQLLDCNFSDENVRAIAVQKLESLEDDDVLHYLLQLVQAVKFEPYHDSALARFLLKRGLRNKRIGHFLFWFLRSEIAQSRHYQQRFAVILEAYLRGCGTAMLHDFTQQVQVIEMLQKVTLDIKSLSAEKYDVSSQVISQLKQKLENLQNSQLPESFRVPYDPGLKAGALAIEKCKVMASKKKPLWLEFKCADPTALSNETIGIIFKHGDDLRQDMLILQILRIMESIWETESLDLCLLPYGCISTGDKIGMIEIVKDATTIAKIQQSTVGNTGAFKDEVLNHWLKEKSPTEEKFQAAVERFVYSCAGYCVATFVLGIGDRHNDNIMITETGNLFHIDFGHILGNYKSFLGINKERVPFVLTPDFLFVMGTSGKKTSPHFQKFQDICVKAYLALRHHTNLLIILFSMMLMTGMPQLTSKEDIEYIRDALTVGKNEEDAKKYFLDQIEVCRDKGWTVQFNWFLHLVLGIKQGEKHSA

[4] = Toxicity in NOD/SCID mouse assessed as animal survival at 10 mg/kg, ip dosed 3 times per week and measured after 24 days of treatment; type: organism-based; settings: in vivo, time 24 day
[5] = molecular target: Phosphatidylinositol 4,5-bisphosphate 3-kinase catalytic subunit gamma isoform (Homo sapiens) (UniProt P48736); experiment: Inhibition of PI3Kgamma in human LCL-1 cells assessed as inhibition of cell viability at 100 nM after 72 hrs by CellTiter-Glo luminescent assay; type: cell-based
[6] = molecular target: Phosphatidylinositol 4,5-bisphosphate 3-kinase catalytic subunit gamma isoform (Homo sapiens) (UniProt P48736); experiment: Inhibition of PI3Kgamma in human SUDHL-6 cells assessed as inhibition of cell viability at 100 nM after 72 hrs by CellTiter-Glo luminescent assay; type: cell-based; settings: SU-DHL-6
[7] = molecular target: Phosphatidylinositol 4,5-bisphosphate 3-kinase catalytic subunit gamma isoform (Homo sapiens) (UniProt P48736); experiment: Inhibition of PI3Kgamma in human SUDHL-10 cells assessed as inhibition of cell viability at 100 nM after 72 hrs by CellTiter-Glo luminescent assay; type: cell-based; settings: SU-DHL-10
[8] = molecular target: Phosphatidylinositol 4,5-bisphosphate 3-kinase catalytic subunit gamma isoform (Homo sapiens) (UniProt P48736); experiment: Inhibition of PI3Kgamma in human MOLT-4 cells assessed as inhibition of cell viability at 100 nM after 72 hrs by CellTiter-Glo luminescent assay; type: cell-based
[9] = Toxicity in NOD/SCID mouse assessed as animal death rate at 5 mg/kg, ip dosed 3 times per week and measured after 24 days of treatment; type: organism-based; settings: in vivo, time 24 day, read-out: Activity; procedure, shortened: as §1
[10] = molecular target: Phosphatidylinositol 4,5-bisphosphate 3-kinase catalytic subunit gamma isoform (Homo sapiens) (UniProt P48736); experiment: Inhibition of PI3Kgamma in human RPMI-8226 cells assessed as inhibition of cell viability at 100 nM after 72 hrs by CellTiter-Glo luminescent assay; type: cell-based

**Q.** For `COC(=O)[C@@]12OC[C@]34[C@H]([C@@H](O)[C@@H]1O)[C@@]1(C)CC(=O)C(OC(=O)C[C@H](C)N)=C(C)[C@@H]1C[C@H]3OC(=O)[C@H](OC(=O)C=C(C)C)[C@@H]24`, which Activity [1] is on record?
**A.** The Activity was “Non-Toxic”.

**Q.** And the survival at 576 h [2]?
**A.** Its survival at 576 h is 100%.

**Q.** What about the inhibition [3] of the same compound?
**A.** The inhibition was “Active”.

**Q.** For `COC(=O)[C@@]12OC[C@]34[C@H]([C@@H](O)[C@@H]1O)[C@@]1(C)CC(=O)C(O)=C(C)[C@@H]1C[C@H]3OC(=O)[C@H](OC(=O)C=C(C)C)[C@@H]24`, which survival at 576 h [4] is on record?
**A.** The survival at 576 h was 25%.

**Q.** What about the inhibition [5] of the same compound?
**A.** Its inhibition is “Active”.

**Q.** What about the inhibition [6] of the same compound?
**A.** The inhibition was “Active”.

**Q.** And the survival at 576 h [2]?
**A.** The survival at 576 h was 75%.

**Q.** What about the inhibition [7] of the same compound?
**A.** Its inhibition is “Active”.

**Q.** And the inhibition [8]?
**A.** Its inhibition is “Active”.

**Q.** And the mortality at 576 h [9]?
**A.** The mortality at 576 h was 25%.

**Q.** And the inhibition [10]?
**A.** The inhibition was “Active”.

**Q.** What about the inhibition [3] of the same compound?
**A.** The inhibition was “Active”.

**Q.** Which results are given for `COC(=O)[C@@]12OC[C@]34[C@H]([C@@H](O)[C@@H]1O)[C@@]1(C)CC(=O)C(OC(=O)CNC(=O)OC(C)(C)C)=C(C)[C@@H]1C[C@H]3OC(=O)[C@H](OC(=O)C=C(C)C)[C@@H]24`?
**A.** survival at 576 h [4]: 0%; survival at 576 h [2]: 50%; inhibition [3]: Active

**Q.** For `COC(=O)[C@@]12OC[C@]34[C@H]([C@@H](O)[C@@H]1O)[C@@]1(C)CC(=O)C(OCC(=O)NCCN)=C(C)[C@@H]1C[C@H]3OC(=O)[C@H](OC(=O)C=C(C)C)[C@@H]24`, which inhibition [5] is on record?
**A.** The inhibition was “Active”.

**Q.** And the inhibition [6]?
**A.** The inhibition was “Active”.

**Q.** And the inhibition [7]?
**A.** The inhibition was “Active”.

**Q.** What about the inhibition [8] of the same compound?
**A.** The inhibition was “Active”.

**Q.** What about the inhibition [10] of the same compound?
**A.** Its inhibition is “Active”.

**Q.** What about the inhibition [3] of the same compound?
**A.** Its inhibition is “Active”.

— ChEMBL document CHEMBL4699517 (Bioorg Med Chem Lett, 2020)
